The target in series [1] is T1, Peroxisome proliferator-activated receptor alpha (Homo sapiens, UniProt Q07869).
T1 sequence (Q07869 whole entry): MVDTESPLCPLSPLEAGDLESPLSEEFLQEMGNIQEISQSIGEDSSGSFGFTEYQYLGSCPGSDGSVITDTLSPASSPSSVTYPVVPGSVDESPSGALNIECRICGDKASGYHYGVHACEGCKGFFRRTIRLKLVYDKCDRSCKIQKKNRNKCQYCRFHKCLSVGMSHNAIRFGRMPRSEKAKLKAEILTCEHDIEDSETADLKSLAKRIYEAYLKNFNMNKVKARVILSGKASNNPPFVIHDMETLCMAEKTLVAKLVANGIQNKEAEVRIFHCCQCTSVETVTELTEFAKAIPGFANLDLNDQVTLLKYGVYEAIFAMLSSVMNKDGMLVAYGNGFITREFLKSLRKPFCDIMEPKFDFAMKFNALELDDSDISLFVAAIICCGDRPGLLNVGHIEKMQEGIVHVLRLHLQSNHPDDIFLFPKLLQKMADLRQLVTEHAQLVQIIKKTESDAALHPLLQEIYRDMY
Kind of series: Transactivation of human PPARalpha expressed in human HepG2 cells co-transfected with PPRE3-TK-Luc by luciferase reporter gene assay. In kind it is cell-based. For orientation: Reporter assays use an easily measured gene product as a stand-in for the process of interest.

Series [2] has as its target T2, Peroxisome proliferator-activated receptor delta (Homo sapiens) (UniProt Q03181).
T2 sequence (whole entry): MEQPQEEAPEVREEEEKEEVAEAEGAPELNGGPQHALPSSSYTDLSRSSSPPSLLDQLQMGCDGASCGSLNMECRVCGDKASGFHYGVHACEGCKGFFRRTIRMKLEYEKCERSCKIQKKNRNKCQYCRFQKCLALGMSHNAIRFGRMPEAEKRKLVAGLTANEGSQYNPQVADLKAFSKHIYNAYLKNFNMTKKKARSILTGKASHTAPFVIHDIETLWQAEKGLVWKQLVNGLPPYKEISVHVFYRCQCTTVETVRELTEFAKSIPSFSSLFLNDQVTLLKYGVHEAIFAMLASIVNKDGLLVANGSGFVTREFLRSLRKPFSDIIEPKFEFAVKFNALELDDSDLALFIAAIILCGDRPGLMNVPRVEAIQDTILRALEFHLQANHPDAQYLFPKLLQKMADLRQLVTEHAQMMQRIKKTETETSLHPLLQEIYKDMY
The series can be described thus: Transactivation of human PPARdelta expressed in human HepG2 cells co-transfected with PPRE3-TK-Luc by luciferase reporter gene assay. In kind it is cell-based. The method, boiled down: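 HepG2 cells transfected with pSG5 vector carrying hPPARα, hPPARγ or hPPARδ cDNA, co-transfected with PPRE3-TK-luc. Firefly luciferase activity measured with a commercial kit. β-galactosidase activity read on an ELISA reader. Controls: WY14643 (α), rosiglitazone (γ), GW501516 (δ).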

In series [3] the test system is Rattus norvegicus. The series can be described thus: Toxicity in female Wistar rat assessed as ALP level at 30 mg/kg, po measured after 28 days (reference value: 172.38 +/- 7.18 U/L). The conditions noted are these: in vivo, 672 h.
In series [4] the test system is Mus musculus. The series can be described thus: Antihyperglycemic activity in db/db mouse assessed as reduction in plasma glucose level at 0.01 mg/kg, po. It is filed as functional. Details: scale not given: the % may be the effect or the level left.
Series [5] concerns Mus musculus. The series can be described thus: Hypolipidemic activity in Swiss albino mouse assessed as reduction in triglyceride level at 3 mg/kg, po. It is filed as functional. Details: scale not given: the % may be the effect or the level left.
Series [6] can be described thus: Cmax in fasting Wistar rat at 30 mg/kg, po. In kind it is ADME, organism-based. Details: dose 30 mg/kg, route oral. The note with it: in vivo. The method, boiled down: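 Fasted male Wistar rats received one oral dose of 30 mg/kg. Plasma Cmax, T1/2 and Tmax are reported as mean ± SD of n = 3.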
In series [7] the target is T3, Peroxisome proliferator-activated receptor gamma (Homo sapiens) (UniProt P37231).
T3 sequence (whole entry): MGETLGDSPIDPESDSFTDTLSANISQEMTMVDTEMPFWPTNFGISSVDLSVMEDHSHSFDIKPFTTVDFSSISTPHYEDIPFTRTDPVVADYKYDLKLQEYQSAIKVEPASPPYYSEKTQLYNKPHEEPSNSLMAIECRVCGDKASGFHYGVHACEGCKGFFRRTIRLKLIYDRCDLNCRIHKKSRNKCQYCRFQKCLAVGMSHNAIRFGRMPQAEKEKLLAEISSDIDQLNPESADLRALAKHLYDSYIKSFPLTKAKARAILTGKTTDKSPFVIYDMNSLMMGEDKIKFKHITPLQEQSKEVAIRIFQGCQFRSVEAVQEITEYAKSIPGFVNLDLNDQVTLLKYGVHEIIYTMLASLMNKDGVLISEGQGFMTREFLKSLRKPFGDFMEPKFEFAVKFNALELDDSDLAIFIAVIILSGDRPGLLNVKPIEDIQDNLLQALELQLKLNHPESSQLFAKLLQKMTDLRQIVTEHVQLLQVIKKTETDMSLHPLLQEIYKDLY
Kind of series: Transactivation of human PPARgamma expressed in human HepG2 cells co-transfected with PPRE3-TK-Luc by luciferase reporter gene assay relative to Rosiglitazone. It is filed as cell-based. The method, boiled down: (§1)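 Same HepG2 hPPARα or hPPARγ / PPRE3-TK-luc luciferase transactivation assay. Efficacy expressed as percent of maximal response, normalized to 100% for the reference agonist: WY-14643 for α, rosiglitazone for γ.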

The subject of series [8] is Mus musculus. Kind of series: Antihyperglycemic activity in db/db mouse assessed as reduction in plasma glucose level at 0.003 mg/kg, po. It is filed as functional. Details: scale not given: the % may be the effect or the level left.
In series [9] the test system is Rattus norvegicus. Kind of series: Toxicity in female Wistar rat assessed as heart to body weight ratio at 3 mg/kg, po measured after 28 days (reference value: 0.403 +/- 0.010). In kind it is organism-based. The arrangement: dose 3 mg/kg, route oral. The conditions noted are these: in vivo, 672 h.
Series [10] concerns Mus musculus. Kind of series: Antihyperglycemic activity in db/db mouse assessed as reduction in plasma glucose level at 3 mg/kg, po. In kind it is functional. The arrangement: scale not given: the % may be the effect or the level left.
Series [11] relates to Rattus norvegicus. Kind of series: Toxicity in female Wistar rat assessed as ovary to body weight ratio at 3 mg/kg, po measured after 28 days (reference value: 0.039 +/- 0.005). It is filed as organism-based, Female gonad. Details: dose 3 mg/kg, route oral. The note with it: in vivo, 672 h.
Series [12] relates to Rattus norvegicus. The series can be described thus: Toxicity in female Wistar rat assessed as kidney to body weight ratio at 30 mg/kg, po measured after 28 days (reference value: 0.733 +/- 0.007). In kind it is organism-based. The arrangement: dose 30 mg/kg, route oral. The conditions noted are these: in vivo, 672 h.
The subject of series [13] is Mus musculus. Kind of series: Hypolipidemic activity in db/db mouse assessed as reduction in triglyceride level at 3 mg/kg, po. In kind it is functional. Details: scale not given: the % may be the effect or the level left.
For series [14], the system named is Rattus norvegicus. The series can be described thus: Toxicity in female Wistar rat assessed as albumin level at 3 mg/kg, po measured after 28 days (reference value: 3.92 +/- 0.18 g.dl). It is filed as organism-based. The arrangement: dose 3 mg/kg, route oral. The conditions noted are these: in vivo, 672 h.
Series [15] relates to Rattus norvegicus. Kind of series: Toxicity in male Wistar rat assessed as SGOT level at 3 mg/kg, po measured after 28 days (reference value: 135.14 +/- 6.89 U/L). It is filed as organism-based. Details: dose 3 mg/kg, route oral. The note with it: in vivo, 672 h.
The target in series [16] is T4, Peroxisome proliferator-activated receptor alpha (Homo sapiens) (UniProt Q07869).
T4 sequence (whole entry): T1 sequence (Q07869 whole entry)
The series can be described thus: Transactivation of human PPARalpha expressed in human HepG2 cells co-transfected with PPRE3-TK-Luc by luciferase reporter gene assay relative to WY14643. It is filed as cell-based. In short, it runs like this: as §1

In series [17] the test system is Rattus norvegicus. Kind of series: Toxicity in male Wistar rat assessed as albumin level at 3 mg/kg, po measured after 28 days (reference value: 3.66 +/- 0.10 g.dl). It is filed as organism-based. The arrangement: dose 3 mg/kg, route oral. The note with it: in vivo, 672 h.
The subject of series [18] is Rattus norvegicus. Kind of series: Toxicity in male Wistar rat assessed as glucose level at 30 mg/kg, po measured after 28 days (reference value: 70 +/- 3.49 mg/dl). In kind it is organism-based. The arrangement: dose 30 mg/kg, route oral. The note with it: in vivo, 672 h.

One molecule from ChEMBL document CHEMBL1811848 (Bioorg Med Chem Lett, 2011) can be followed below.

pEC50: −log10 of the molar value. The source made the active and inactive calls. No cut-off for these calls is given here.

Broadly, the pEC50 is −log10 of the EC50, conventionally taken in molar units. By Cmax is commonly meant the maximum level reached in the sampled fluid or tissue. With `CCO[C@@H](Cc1ccc(OCCc2nc(-c3ccc(C)s3)oc2C)cc1)C(=O)O`, the negative-log EC50 (pEC50) in series [1] is 12.51. Moreover, the outcome in [2] was inactive. Further, the Activity with Rattus norvegicus [3] was 248.38 U/L; with Mus musculus [4] it was 52.7%; in the series with Mus musculus [5], 83.1%; in the series with Mus musculus [8], 47.1%; with Mus musculus [10], 62.2%; in the series on Mus musculus [13], 55.1%. For the same molecule, the Activity with Rattus norvegicus [14] amounted to 4.03 g/dL; with Rattus norvegicus [15], 193.51 U/L; in the series on Rattus norvegicus [17], 3.91 g/dL; in the series on Rattus norvegicus [18], 83.28 mg/dL. Further, the highest level in [6] (Cmax) was 91.7 µg/mL. Further, the Emax in series [7] amounted to 165%; in series [16], 116%. Further, the values for the Ratio in the series with Rattus norvegicus [9], with Rattus norvegicus [11] and with Rattus norvegicus [12] were 0.46, 0.02 and 0.915, respectively.
